Test results as given in ChEMBL document CHEMBL4312018, “Novel benzimidazole phosphonates as potential inhibitors of protein prenylation” (Bioorg Med Chem Lett, 2019).
Calls of active or inactive are those of the source. The rule behind the calls is not given here.

How the values were obtained:
[1] = biological target: T1, Geranylgeranyl transferase type-2 (Rattus norvegicus, UniProt Q08602+Q08603); test: Inhibition of recombinant rat RabGGTase expressed in Escherichia coli using Rab7 as substrate and [3H]geranylgeranyl pyrophosphate after 20 mins by liquid scintillation analysis
T1 sequence (Q08603 whole entry): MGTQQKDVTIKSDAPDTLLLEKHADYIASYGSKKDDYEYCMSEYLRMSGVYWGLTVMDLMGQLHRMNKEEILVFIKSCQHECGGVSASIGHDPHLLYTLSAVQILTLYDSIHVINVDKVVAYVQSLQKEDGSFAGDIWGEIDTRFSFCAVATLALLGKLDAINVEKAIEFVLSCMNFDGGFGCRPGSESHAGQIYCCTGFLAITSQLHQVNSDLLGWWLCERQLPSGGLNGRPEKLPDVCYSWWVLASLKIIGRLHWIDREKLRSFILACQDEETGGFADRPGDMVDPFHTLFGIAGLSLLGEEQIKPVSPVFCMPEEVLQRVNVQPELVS
T1 sequence (Q08602 whole entry): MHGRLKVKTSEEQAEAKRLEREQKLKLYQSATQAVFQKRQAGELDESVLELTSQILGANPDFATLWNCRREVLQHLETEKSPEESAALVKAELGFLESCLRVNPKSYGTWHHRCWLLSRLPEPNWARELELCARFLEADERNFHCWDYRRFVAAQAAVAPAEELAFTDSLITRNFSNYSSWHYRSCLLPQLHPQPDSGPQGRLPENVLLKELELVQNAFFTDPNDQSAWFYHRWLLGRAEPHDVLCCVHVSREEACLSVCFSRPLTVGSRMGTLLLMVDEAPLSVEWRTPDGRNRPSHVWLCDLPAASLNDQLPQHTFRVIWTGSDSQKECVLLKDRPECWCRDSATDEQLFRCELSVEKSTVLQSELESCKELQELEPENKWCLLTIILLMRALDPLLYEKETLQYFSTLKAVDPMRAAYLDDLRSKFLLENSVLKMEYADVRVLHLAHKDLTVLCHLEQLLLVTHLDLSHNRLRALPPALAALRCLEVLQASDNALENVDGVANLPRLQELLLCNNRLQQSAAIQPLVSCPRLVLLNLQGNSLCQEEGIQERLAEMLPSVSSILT

[2] = biological target: geranylgeranyltransferase type-I (Rattus norvegicus, UniProt P53610+Q04631); test: Inhibition of recombinant rat GGtase-1 expressed in Escherichia coli using dansyl-GCVLL as substrate after 1.5 hrs by spectrofluorimetric analysis
[3] = biological target: T2, geranylgeranyltransferase type-I (Rattus norvegicus) (UniProt P53610+Q04631); test: Activation of recombinant rat GGtase-1 expressed in Escherichia coli assessed as enzyme activity at 1000 uM using dansyl-GCVLL as substrate after 1.5 hrs by spectrofluorimetric analysis relative to control
[4] = biological target: Protein farnesyltransferase (Rattus norvegicus, UniProt Q02293+Q04631); test: Inhibition of recombinant rat FTase expressed in Escherichia coli using dansyl-GCVLS as substrate after 1.5 hrs by spectrofluorimetric analysis
[5] = biological target: T3, Farnesyl pyrophosphate synthase (Homo sapiens, UniProt P14324); test: Inhibition of FDPS (unknown origin) using [14C] IPP and GPP as substrate preincubated for 10 mins followed by substrate addition and measured after 30 min by liquid scintillation counting method
T3 sequence (P14324 whole entry): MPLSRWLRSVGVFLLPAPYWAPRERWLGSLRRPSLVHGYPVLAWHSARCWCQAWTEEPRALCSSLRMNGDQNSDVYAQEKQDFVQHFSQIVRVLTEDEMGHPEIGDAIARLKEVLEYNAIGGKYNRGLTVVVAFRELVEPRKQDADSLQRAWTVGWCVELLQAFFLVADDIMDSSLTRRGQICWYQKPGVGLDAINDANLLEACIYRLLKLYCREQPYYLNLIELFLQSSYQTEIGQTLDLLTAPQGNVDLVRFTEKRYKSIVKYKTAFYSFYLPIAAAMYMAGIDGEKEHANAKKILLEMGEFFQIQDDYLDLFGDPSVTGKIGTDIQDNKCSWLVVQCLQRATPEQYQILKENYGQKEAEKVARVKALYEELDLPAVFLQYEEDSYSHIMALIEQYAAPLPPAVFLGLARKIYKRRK

[6] = biological target: T4, Geranylgeranyl pyrophosphate synthase (Homo sapiens, UniProt O95749); test: Inhibition of GGDPS (unknown origin) using [14C] IPP and FPP as substrate preincubated for 10 mins followed by substrate addition and measured after 30 min by liquid scintillation counting method
T4 sequence (O95749 whole entry): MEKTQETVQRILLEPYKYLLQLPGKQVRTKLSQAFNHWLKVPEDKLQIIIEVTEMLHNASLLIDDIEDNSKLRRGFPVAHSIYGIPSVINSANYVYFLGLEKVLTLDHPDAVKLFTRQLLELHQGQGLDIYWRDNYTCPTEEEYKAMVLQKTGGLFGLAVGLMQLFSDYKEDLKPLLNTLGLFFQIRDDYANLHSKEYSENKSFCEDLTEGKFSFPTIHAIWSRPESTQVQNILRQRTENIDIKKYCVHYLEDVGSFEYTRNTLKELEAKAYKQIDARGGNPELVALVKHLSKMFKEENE

Homo sapiens = species on record: Homo sapiens; test: Selectivity ratio of IC50 for GGDPS (unknown origin) to IC50 for FDPS (unknown origin)
[7] = biological target: T5, Farnesyl pyrophosphate synthase (Homo sapiens) (UniProt P14324); test: Inhibition of FDPS in human RPMI8226 cells assessed as unmodified Rap1a level at =< 1 mM after 48 hrs by immunoblot analysis; assay type: cell-based
T5 sequence (whole entry): T3 sequence (P14324 whole entry)
Outline: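 RPMI-8226 cells were exposed for 48 h. The lowest effective concentration counts only when two read-outs agree. Unmodified Rap1a must be visible on immunoblot of whole-cell lysate, using an antibody that detects only unmodified protein.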

[8] = biological target: T5, Farnesyl pyrophosphate synthase (Homo sapiens); test: Inhibition of FDPS in human RPMI8226 cells assessed as increase in intracellular lambda chain level at =< 1mM after 48 hrs by ELISA; assay type: cell-based
Outline: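 RPMI-8226 cells were exposed for 48 h, and intracellular lambda light chain was measured by ELISA as percent of untreated control. The lowest effective concentration also requires unmodified Rap1a to be visible on whole-cell-lysate immunoblot with an unmodified-specific antibody. The ELISA rise must be statistically significant.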

[9] = biological target: T6, Geranylgeranyl transferase type-2 (Homo sapiens) (UniProt P53611+Q92696); test: Inhibition of GGtase-2 in human RPMI8226 cells assessed as increase in intracellular lambda chain at =< 1 mM level after 48 hrs by ELISA; assay type: cell-based
Outline: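 RPMI-8226 cells were incubated 48 h with the compound or medium alone. Intracellular lambda light chain was quantified by ELISA and expressed as percent of untreated control (mean ± SD, n=3). Significance versus control was judged by t-test, p<0.05.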

[10] = biological target: T6, Geranylgeranyl transferase type-2 (Homo sapiens); test: Inhibition of GGtase-2 in human RPMI8226 cells assessed as decrease in Rab6 level at =< 1 mM after 48 hrs by immunoblot analysis relative to control; assay type: cell-based
Outline: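 After 48 h treatment, RPMI-8226 cells were extracted with Triton X-114 to give a detergent (membrane) fraction, which was immunoblotted for Rab6. Rab6 band density was normalized to calnexin and expressed relative to untreated cells. Blots are representative of three independent studies.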

[11] = biological target: Protein farnesyltransferase (Homo sapiens) (UniProt P49354+P49356); test: Inhibition of FTase in human RPMI8226 cells assessed as disruption of H-ras farnesylation after 48 hrs by immunoblot analysis; assay type: cell-based
[12] = biological target: Geranylgeranyl transferase type I (Homo sapiens) (UniProt P49354+P53609); test: Inhibition of GGtase-1 in human RPMI8226 cells assessed as disruption of Rap1a geranylgeranylation after 48 hrs immunoblot analysis; assay type: cell-based
[13] = biological target: T2, geranylgeranyltransferase type-I (Rattus norvegicus); test: Activation of recombinant rat GGtase-1 expressed in Escherichia coli using dansyl-GCVLL as substrate after 1.5 hrs by spectrofluorimetric analysis

IC50 [1]: 534 µM
IC50 [2]: > 1000 µM
Activity [3]: 560%
IC50 [4]: > 1000 µM
IC50 [5]: 0.69 µM
IC50 [6]: 41 µM
Ratio IC50 (Homo sapiens): 59
inhibition [7]: inactive
inhibition [8]: inactive
inhibition [9]: inactive
inhibition [10]: inactive
inhibition [11]: inactive
inhibition [12]: inactive
Activity [13]: Dose-dependent effect
SMILES: Cc1cc2ncn(CC(P(=O)(O)O)P(=O)(O)O)c2cc1C
